Several values for one entry are separate records, joined by “and”; a condition that tells them apart may be missing. Identical values can stand only once.
How the values were obtained:
[1] = Cytotoxicity against human BT549 cells assessed as cell growth inhibition after 48 hrs by neutral red dye based assay; type: functional; details: BT-549, 48 h
How it was run: (§1)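 Cells kept in RPMI-1640 with 10% bovine serum and 60 µg/mL amikacin, 37 °C, 5% CO2. Seeded at 25,000 cells/well, left 24 h to adhere. Samples diluted in RPMI added, highest final concentration 10 µg/mL. Growth measured by neutral red uptake after 48 h exposure.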

[2] = Selectivity index, ratio of IC50 for human DNA topoisomerase 1 to IC50 for Candida albicans DNA topoisomerase 1
[3] = molecular target: T1, DNA topoisomerase 1 (Homo sapiens, UniProt P11387); assay: Inhibition of human DNA topoisomerase 1 using pHOT1 as substrate after 30 mins by agarose gel electrophoresis
T1 sequence (P11387 whole entry): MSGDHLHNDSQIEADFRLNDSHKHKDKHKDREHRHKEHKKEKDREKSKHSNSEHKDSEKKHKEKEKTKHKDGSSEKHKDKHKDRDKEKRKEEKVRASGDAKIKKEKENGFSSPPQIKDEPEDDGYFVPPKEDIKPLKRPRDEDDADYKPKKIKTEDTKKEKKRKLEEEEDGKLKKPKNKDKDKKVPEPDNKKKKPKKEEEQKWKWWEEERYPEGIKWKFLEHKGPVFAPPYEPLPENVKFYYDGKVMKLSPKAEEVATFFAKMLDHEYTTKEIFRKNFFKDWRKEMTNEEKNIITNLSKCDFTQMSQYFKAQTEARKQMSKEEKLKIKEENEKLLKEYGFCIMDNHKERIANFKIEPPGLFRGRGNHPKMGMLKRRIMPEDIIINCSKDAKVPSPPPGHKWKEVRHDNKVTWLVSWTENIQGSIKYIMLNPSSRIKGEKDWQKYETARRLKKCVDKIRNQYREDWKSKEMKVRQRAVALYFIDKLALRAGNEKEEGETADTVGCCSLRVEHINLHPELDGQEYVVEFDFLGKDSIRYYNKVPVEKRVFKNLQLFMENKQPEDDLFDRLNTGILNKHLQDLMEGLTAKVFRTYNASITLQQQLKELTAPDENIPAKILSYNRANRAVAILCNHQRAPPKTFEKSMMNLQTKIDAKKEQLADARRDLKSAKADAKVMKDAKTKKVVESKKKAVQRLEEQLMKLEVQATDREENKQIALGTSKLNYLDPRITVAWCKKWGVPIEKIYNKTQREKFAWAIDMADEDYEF
How it was run: (§2)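 Relaxation of supercoiled to relaxed DNA by TopoI measured with a commercial TopoI drug kit following kit protocol. IC50 calculated from dose-response curves of % inhibition versus concentration.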

[4] = Inhibition of Candida albicans DNA topoisomerase 1 using pHOT1 as substrate after 30 mins by agarose gel electrophoresis; how it was run: as §2
[5] = Cytotoxicity against human KB cells assessed as cell growth inhibition after 48 hrs by neutral red dye based assay; type: functional; how it was run: as §1
[6] = Cytotoxicity against human SK-MEL cells assessed as cell growth inhibition after 48 hrs by neutral red dye based assay; type: functional; how it was run: as §1
[7] = system: Candida albicans; assay: Antimicrobial activity against Candida albicans B311; type: functional
How it was run: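 Cultured in Sabouraud dextrose broth 24 h, counted by hemocytometer, diluted to 10,000 CFU/mL. Added to serially diluted samples in 96-well plates, top final concentration 50 µg/mL (≤2.5% DMSO), incubated 37 °C. Growth by A630. MIC is the lowest concentration giving 80% inhibition against controls; IC50 from concentration versus % growth plots.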

[8] = Cytotoxicity against human SKOV3 cells assessed as cell growth inhibition after 48 hrs by neutral red dye based assay; type: functional; details: SK-OV-3, 48 h; how it was run: as §1
[9] = system: Cryptococcus neoformans; assay: Antimicrobial activity against Cryptococcus neoformans ATCC 52657; type: functional
How it was run: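 Grown in mycophil broth 72 h, hemocytometer-counted, diluted to 200,000 CFU/mL. Exposed to diluted samples in 96-well plates, maximum final 50 µg/mL (DMSO up to 2.5%), incubated 30 °C. A630 readout. MIC is the lowest concentration inhibiting 80% of growth versus controls; IC50 read from concentration versus % growth graphs.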

[10] = system: Plasmodium falciparum; assay: Antimalarial activity against Plasmodium falciparum D6 infected in RBC after 48 hrs by lactate dehydrogenase assay; type: functional; details: D6, 48 h
How it was run: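 Parasites grown in A+ human erythrocytes in RPMI 1640 with 10% A+ human serum, 25 mM HEPES, 27 mM bicarbonate, 60 µg/mL amikacin, 37 °C under 90% N2/5% O2/5% CO2. Infected cells exposed 48 h in microtiter wells, highest concentration 4.8 µg/mL. Growth read by Malstat reagent (parasite LDH) with nitro blue tetrazolium reduction, absorbance 630 nm.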

[11] = Cytotoxicity against African green monkey Vero cells assessed as cell growth inhibition at 10 ug/ml after 48 hrs by neutral red dye based assay; type: toxicity; details: chlorocebus sabaeus; how it was run: as §1
[12] = system: Mycobacterium intracellulare; assay: Antimicrobial activity against Mycobacterium intracellulare ATCC 23068; type: functional
How it was run: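 Mycobacterium grown 72 h in Middlebrook medium with OADC supplement, diluted 1:30 in broth. Incubated at 37 °C with diluted samples in 96-well plates, highest final 50 µg/mL, DMSO at most 2.5%. Absorbance at 630 nm. MIC = lowest concentration with 80% growth inhibition relative to controls; IC50 from concentration versus % growth plots.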

Row | Ratio IC50 [2] | IC50 [3] [µM] | IC50 [4] [µg/mL] | IC50 [7] [µg/mL] | MIC80 [7] [µg/mL] | IC50 [9] [µg/mL] | MIC80 [9] [µg/mL] | IC50 [10] [µg/mL] | MIC80 [12] [µg/mL] | SMILES | IC50 [1] [µg/mL] | IC50 [5] [µg/mL] | IC50 [6] [µg/mL] | IC50 [8] [µg/mL] | Activity [11]
1 | 0.8 | 127 | 40 | 9.33 | 12.5 | 0.87 | 3.12 | 0.017 | – | Fc1ccc(C[n+]2ccc3ccnc4c3c2-c2ccccc2-4)cc1.[Br-] | 7.5 | > 10 | 6 | 1.5 | Non-Toxic
2 | 0.95 | 53.7 | 21 | 3 | 6.25 | 0.18 | 0.78 | 0.0042 | 50 | Clc1cccc(C[n+]2ccc3ccnc4c3c2-c2ccccc2-4)c1.[Br-] | 1.6 | 0.68 | 1.15 | 0.055 | Non-Toxic
3 | – | – | – | – | – | – | – | < 0.02 | – | CCN(CC)CCCC(C)Nc1ccnc2cc(Cl)ccc12 (stereo unspecified) [CHLOROQUINE] | – | – | – | – | –
4 | 0.5 | 35.8 | 7.5 | – | – | 19.7 | 50 | 3.2 | – | Cc1cc(C)cc(CS(=O)(=O)[O-])c1.N[n+]1ccc2ccnc3c2c1-c1ccccc1-3 | – | – | > 10 | – | Non-Toxic
5 | 0.5 | 101 | 19 | 4.17 | 6.25 | 0.43 | 1.56 | 0.0225 | – | [Br-].c1ccc(C[n+]2ccc3ccnc4c3c2-c2ccccc2-4)cc1 | – | – | 5.4 | 1.5 | Non-Toxic
6 | – | – | – | 1.5 | 3.12 | 0.52 | 0.78 | 0.033 | 50 | Fc1ccc2c(c1)-c1c3c-2nccc3cc[n+]1Cc1ccccc1.[Br-] | 2.5 | 1.3 | 5.6 | 0.53 | Non-Toxic
7 | 0.71 | 109 | 32 | 5.33 | 6.25 | 0.58 | 1.56 | 0.015 | – | Fc1ccc(C[n+]2ccc3ccnc4c3c2-c2ccccc2-4)c(F)c1.[Br-] | – | – | 6.2 | 2.8 | Non-Toxic
8 | 1 | 1.11 | 0.52 | 5.17 | 12.5 | 0.57 | 3.12 | 0.0094 | – | [Br-].c1ccc(C[n+]2ccc3c4c(nc5cc6c(cc53)OCO6)-c3ccccc3-c42)cc1 | 1.3 | 1 | 0.55 | 0.6 | Non-Toxic
9 | 0.96 | 5.7 | 2.3 | – | – | – | – | 0.56 | – | CCOC(=O)C[n+]1ccc2c3c(nc4ccccc42)-c2ccccc2-c31.[Br-] | – | – | > 10 | 5.9 | Non-Toxic
10 | 0.86 | 45 | 15 | 6.17 | 12.5 | 0.48 | 1.56 | 0.062 | 50 | Cc1ccc2c(c1)-c1c3c-2nccc3cc[n+]1Cc1ccccc1.[Br-] | 1.8 | 0.52 | 1.4 | 0.58 | Non-Toxic
11 | 1.15 | 12.3 | 5.75 | 16.7 | 25 | 0.7 | 1.56 | 0.032 | 50 | COc1ccc2c(c1)-c1c3c-2nccc3cc[n+]1Cc1ccccc1.[Br-] | 1.1 | 0.2 | 1.5 | 0.15 | Non-Toxic
12 | 0.94 | 1.02 | 0.425 | 16.1 | 25 | 0.37 | 1.56 | 0.028 | 50 | C[n+]1ccc2c3c(nc4cc5c(cc42)OCO5)-c2ccccc2-c31.[I-] | 1.2 | 4.2 | 5 | 1.2 | Non-Toxic
13 | 1 | 28.9 | 10 | – | – | 10 | 50 | 0.06 | – | C[n+]1ccc2ccnc3c2c1-c1ccccc1-3.[I-] | – | – | – | > 10 | Non-Toxic
14 | 1.11 | 12.5 | 5 | – | – | 8 | 50 | 0.11 | – | Cc1cc2cc[n+](C)c3c2c(n1)-c1ccccc1-3.[I-] | – | – | – | – | Non-Toxic
15 | 0.91 | 136 | 50 | – | – | 6.18 | 25 | 0.17 | – | O=C(C[n+]1ccc2ccnc3c2c1-c1ccccc1-3)c1ccccc1.[Br-] | > 10 | > 10 | – | 6 | Non-Toxic
16 | 0.98 | 9.75 | 4.3 | 1.5 | 3.12 | 0.95 | 3.12 | 0.04 | – | [Br-].c1ccc(C[n+]2ccc3cc(-c4ccccc4)nc4c3c2-c2ccccc2-4)cc1 | 1.2 | 1 | 0.7 | 0.25 | Non-Toxic
17 | 0.83 | 242 | 75 | – | – | – | – | 0.5 | – | CCOC(=O)C[n+]1ccc2ccnc3c2c1-c1ccccc1-3.[Br-] | – | – | – | 7.6 | Non-Toxic
18 | 0.86 | 50 | 18 | – | – | 1.19 | 6.25 | 0.035 | 50 | O=[N+]([O-])c1ccc(C[n+]2ccc3ccnc4c3c2-c2ccccc2-4)cc1.[Br-] | 4 | 1.8 | 4.9 | 0.62 | Non-Toxic
19 | 0.92 | 30.8 | 11 | 13.3 | 25 | 0.82 | 1.56 | 0.095 | – | Cc1cc2cc[n+](Cc3ccccc3)c3c2c(n1)-c1ccccc1-3.[Br-] | 3.5 | > 10 | 4.2 | 1.7 | Non-Toxic

Row | SMILES | Ratio IC50 [2] | IC50 [3] [µM] | IC50 [4] [µg/mL] | IC50 [7] [µg/mL] | MIC80 [7] [µg/mL] | IC50 [9] [µg/mL] | MIC80 [9] [µg/mL] | IC50 [10] [µg/mL] | MIC80 [12] [µg/mL] | IC50 [1] [µg/mL] | IC50 [5] [µg/mL] | IC50 [6] [µg/mL] | IC50 [8] [µg/mL] | Activity [11]
20 | C[n+]1ccc2c3c(nc4ccccc42)-c2ccccc2-c31 | 0.83 and 1 | – | – | – | – | – | – | – | – | – | – | – | – | –
